Measured values as given in ChEMBL document CHEMBL2424574, “Structure-activity relationships and pharmacophore model of a noncompetitive pyrazoline containing class of GluN2C/GluN2D selective antagonists” (J Med Chem, 2013).
pIC50, pKi: −log10 of the molar value. Calls of active or inactive are those of the source. No cut-off for these calls is given here.

How the values were obtained:
Plasma [1] = test: Metabolic stability in mouse plasma after 2 hrs; type: ADME, cell-free
Method in brief: (§1)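 Stability followed in human, rat or mouse plasma over a 2-hour time course.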

[2] = molecular target: P2X purinoceptor 2 (Homo sapiens) (UniProt Q9UBL9); test: Inhibition of human purinergic receptor P2X subunit-2 expressed in Xenopus laevis oocytes assessed as inhibition of ATP-induced current at 3 uM by two-electrode voltage clamp method; values are per cent of control; conditions: Oocyte
Chain of P2X purinoceptor 2 (Homo sapiens) (Q9UBL9 whole entry): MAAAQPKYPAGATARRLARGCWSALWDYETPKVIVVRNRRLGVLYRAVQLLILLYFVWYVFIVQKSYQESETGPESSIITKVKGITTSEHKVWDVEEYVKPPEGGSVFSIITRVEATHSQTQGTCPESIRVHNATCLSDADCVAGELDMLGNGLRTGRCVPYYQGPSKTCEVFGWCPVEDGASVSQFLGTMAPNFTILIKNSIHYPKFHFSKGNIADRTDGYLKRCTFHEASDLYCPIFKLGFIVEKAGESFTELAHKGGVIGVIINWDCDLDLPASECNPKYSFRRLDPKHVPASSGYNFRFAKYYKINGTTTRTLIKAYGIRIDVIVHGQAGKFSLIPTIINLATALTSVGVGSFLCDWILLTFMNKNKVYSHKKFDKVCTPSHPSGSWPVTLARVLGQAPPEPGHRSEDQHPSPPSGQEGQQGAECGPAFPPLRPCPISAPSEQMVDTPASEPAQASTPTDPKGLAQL

[3] = molecular target: Neuronal acetylcholine receptor; alpha3/beta4 (Homo sapiens) (UniProt P30926+P32297); test: Inhibition of human nicotinic acetylcholine receptor subunit alpha-3 beta-4 expressed in Xenopus laevis oocytes assessed as inhibition of acetylcholine-induced current at 3 uM by two-electrode voltage clamp method; values are per cent of control; conditions: Oocyte
Homo sapiens [4] = species on record: Homo sapiens; test: Inhibition of GluN2D receptor L705F mutant (unknown origin)
[5] = molecular target: Glutamate receptor ionotropic, kainate 1 (Homo sapiens) (UniProt P39086); test: Inhibition of GluK1 receptor (unknown origin) expressed in Xenopus laevis oocytes assessed as inhibition of glutamate-induced current at 3 uM by two-electrode voltage clamp method; values are per cent of control; conditions: Oocyte
Rattus norvegicus = species on record: Rattus norvegicus; test: Selectivity ratio of IC50 for recombinant rat GluN2B receptor to IC50 for recombinant rat GluN2D receptor
Method in brief: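 Rat GluN1 co-expressed with GluN2A, GluN2B or GluN2D in Xenopus oocytes. Two-electrode voltage clamp at −40 mV in 90 NaCl, 1 KCl, 0.5 BaCl2, 0.005 EDTA, 10 HEPES (mM), pH 7.4, 23 °C; final DMSO 0.1–0.05%. IC50s came from Hill fits to averaged composite concentration-response curves (5–24 oocytes, 2–4 frogs). Ratio is GluN2A or GluN2B IC50 over GluN2D IC50.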

Plasma [6] = test: Metabolic stability in human plasma after 2 hrs; type: ADME, cell-free; method in brief: as §1
[7] = molecular target: Neuronal acetylcholine receptor; alpha9/alpha10 (Homo sapiens) (UniProt Q9UGM1+Q9GZZ6); test: Inhibition of nicotinic acetylcholine receptor subunit alpha-9 alpha-10 (unknown origin) expressed in Xenopus laevis oocytes assessed as inhibition of acetylcholine-induced current at 3 uM by two-electrode voltage clamp method; values are per cent of control; conditions: Oocyte
[8] = molecular target: T1, Ionotropic glutamate receptor NMDA 1/2D (Homo sapiens) (UniProt Q05586+O15399); conditions: Oocyte, 1 uM
Homo sapiens [9] = species on record: Homo sapiens; test: Inhibition of GluN2D receptor A752V mutant (unknown origin)
[10] = molecular target: Glutamate receptor ionotropic, NMDA 2A (Rattus norvegicus, UniProt P35439+Q00959); test: Negative allosteric modulation of recombinant rat GluN2A receptor expressed in Xenopus laevis oocytes by two-electrode voltage clamp method; type: cell-based, Oocyte
Chain of Glutamate receptor ionotropic, NMDA 2A (Q00959 whole entry, one chain of several): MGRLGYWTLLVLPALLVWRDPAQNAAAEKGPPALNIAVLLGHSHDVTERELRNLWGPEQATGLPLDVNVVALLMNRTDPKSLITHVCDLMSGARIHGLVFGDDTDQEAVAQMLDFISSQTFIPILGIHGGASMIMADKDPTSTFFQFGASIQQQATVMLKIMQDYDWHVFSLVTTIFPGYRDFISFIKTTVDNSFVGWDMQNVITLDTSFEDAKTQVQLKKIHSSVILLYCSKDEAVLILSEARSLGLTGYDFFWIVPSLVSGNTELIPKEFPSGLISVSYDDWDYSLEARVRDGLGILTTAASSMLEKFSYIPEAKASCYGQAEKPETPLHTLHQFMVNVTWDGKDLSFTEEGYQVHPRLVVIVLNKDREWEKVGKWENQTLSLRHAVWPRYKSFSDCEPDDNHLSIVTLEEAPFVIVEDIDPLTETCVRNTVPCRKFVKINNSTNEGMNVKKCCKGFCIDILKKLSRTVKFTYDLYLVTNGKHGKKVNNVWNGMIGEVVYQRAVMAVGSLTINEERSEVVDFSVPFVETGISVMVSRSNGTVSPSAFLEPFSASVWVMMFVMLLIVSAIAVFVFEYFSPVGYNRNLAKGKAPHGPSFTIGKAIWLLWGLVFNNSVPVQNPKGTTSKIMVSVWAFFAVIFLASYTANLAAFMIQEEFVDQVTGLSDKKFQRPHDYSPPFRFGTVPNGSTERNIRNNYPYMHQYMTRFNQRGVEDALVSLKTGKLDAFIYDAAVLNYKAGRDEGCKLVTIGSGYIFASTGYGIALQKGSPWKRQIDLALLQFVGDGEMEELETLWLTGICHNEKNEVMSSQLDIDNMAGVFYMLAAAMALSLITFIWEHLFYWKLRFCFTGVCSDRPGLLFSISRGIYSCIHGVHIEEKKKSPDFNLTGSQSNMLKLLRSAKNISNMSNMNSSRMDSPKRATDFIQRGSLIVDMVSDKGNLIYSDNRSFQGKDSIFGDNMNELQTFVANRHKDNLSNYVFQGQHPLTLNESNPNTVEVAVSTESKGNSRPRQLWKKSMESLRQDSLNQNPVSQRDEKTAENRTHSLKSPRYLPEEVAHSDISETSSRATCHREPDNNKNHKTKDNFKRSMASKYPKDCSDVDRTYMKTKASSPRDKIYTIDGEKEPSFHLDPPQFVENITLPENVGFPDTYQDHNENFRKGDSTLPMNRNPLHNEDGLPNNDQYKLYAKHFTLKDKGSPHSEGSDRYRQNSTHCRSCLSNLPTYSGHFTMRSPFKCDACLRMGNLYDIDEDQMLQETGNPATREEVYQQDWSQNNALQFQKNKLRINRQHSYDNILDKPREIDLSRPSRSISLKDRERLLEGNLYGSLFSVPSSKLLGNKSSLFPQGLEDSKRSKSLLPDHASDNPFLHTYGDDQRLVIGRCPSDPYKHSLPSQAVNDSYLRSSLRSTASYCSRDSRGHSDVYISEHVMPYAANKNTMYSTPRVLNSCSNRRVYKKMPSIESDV
Method in brief: (§2)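 Two-electrode voltage clamp of Xenopus oocytes expressing rat GluN1 with GluN2A, 2B, 2C or 2D. Holding potential −40 mV in recording solution (mM: 90 NaCl, 1 KCl, 0.5 BaCl2, 0.005 EDTA, 10 HEPES, pH 7.4, 23 °C). Compounds diluted from 20 mM DMSO stocks to 0.05–0.1% final DMSO. IC50 from a Hill fit to the averaged composite concentration–response curve, 5–24 oocytes from 2–4 frogs.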

[11] = molecular target: Glutamate receptor ionotropic, NMDA 2B (Rattus norvegicus, UniProt P35439+Q00960); test: Negative allosteric modulation of recombinant rat GluN2B receptor expressed in Xenopus laevis oocytes by two-electrode voltage clamp method; type: cell-based, Oocyte; method in brief: as §2
[12] = molecular target: Glutamate receptor ionotropic, NMDA 2D (Rattus norvegicus, UniProt P35439+Q62645); test: Negative allosteric modulation of recombinant rat GluN2D receptor expressed in Xenopus laevis oocytes by two-electrode voltage clamp method; type: cell-based, Oocyte; method in brief: as §2
Chain of Glutamate receptor ionotropic, NMDA 2D (Q62645 whole entry, one chain of several): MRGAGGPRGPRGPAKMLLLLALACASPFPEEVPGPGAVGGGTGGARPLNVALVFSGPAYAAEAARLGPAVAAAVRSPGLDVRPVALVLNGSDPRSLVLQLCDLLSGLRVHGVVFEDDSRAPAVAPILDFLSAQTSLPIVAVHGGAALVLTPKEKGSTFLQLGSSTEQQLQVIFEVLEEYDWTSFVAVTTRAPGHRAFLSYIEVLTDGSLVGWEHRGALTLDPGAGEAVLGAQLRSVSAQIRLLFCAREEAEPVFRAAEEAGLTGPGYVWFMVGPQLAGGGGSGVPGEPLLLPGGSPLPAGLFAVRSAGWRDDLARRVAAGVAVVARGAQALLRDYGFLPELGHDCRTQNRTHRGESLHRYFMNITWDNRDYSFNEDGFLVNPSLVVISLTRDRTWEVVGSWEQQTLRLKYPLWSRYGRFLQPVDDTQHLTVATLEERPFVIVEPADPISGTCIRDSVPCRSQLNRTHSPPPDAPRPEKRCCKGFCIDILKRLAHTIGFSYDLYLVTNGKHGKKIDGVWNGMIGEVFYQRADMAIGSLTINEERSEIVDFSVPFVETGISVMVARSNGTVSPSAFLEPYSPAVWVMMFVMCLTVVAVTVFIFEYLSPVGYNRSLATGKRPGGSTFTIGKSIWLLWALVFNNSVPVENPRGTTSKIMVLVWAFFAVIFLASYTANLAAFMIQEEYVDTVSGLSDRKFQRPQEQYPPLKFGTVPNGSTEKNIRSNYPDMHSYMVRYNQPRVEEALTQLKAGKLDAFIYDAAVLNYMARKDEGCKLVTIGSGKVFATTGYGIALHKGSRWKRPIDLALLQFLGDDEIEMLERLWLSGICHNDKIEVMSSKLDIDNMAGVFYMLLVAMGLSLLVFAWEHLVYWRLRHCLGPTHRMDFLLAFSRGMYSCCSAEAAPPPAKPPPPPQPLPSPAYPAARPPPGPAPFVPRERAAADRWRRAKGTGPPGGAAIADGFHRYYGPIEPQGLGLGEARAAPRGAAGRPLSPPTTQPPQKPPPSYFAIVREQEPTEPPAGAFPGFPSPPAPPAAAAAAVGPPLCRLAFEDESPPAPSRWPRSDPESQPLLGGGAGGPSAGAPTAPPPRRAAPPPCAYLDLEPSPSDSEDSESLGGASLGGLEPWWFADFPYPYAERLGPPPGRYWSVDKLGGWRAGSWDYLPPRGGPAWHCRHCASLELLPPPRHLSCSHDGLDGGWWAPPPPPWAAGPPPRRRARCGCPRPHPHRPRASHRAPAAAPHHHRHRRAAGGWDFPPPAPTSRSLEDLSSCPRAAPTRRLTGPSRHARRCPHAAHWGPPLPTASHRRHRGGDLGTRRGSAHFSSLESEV

[13] = molecular target: Glutamate NMDA receptor; GRIN1/GRIN2B (Homo sapiens) (UniProt Q05586+Q13224); test: Inhibition of GluN1/GluN2B receptor (unknown origin) expressed in Xenopus laevis oocytes assessed as inhibition of glutamate/glycine-induced current at 3 uM by two-electrode voltage clamp method; values are per cent of control; conditions: Oocyte
[14] = molecular target: Neuronal acetylcholine receptor; alpha4/beta2 (Homo sapiens) (UniProt P17787+P43681); test: Inhibition of human nicotinic acetylcholine receptor subunit alpha-4 beta-2 expressed in Xenopus laevis oocytes assessed as inhibition of acetylcholine-induced current at 3 uM by two-electrode voltage clamp method; values are per cent of control; conditions: Oocyte
Homo sapiens [15] = species on record: Homo sapiens; test: Inhibition of GluN2D receptor Q801Y mutant (unknown origin)
[16] = molecular target: Glutamate receptor ionotropic, NMDA 2C (Rattus norvegicus, UniProt P35439+Q00961); test: Negative allosteric modulation of recombinant rat GluN2C receptor expressed in Xenopus laevis oocytes by two-electrode voltage clamp method; type: cell-based, Oocyte; method in brief: as §2
Chain of Glutamate receptor ionotropic, NMDA 2C (Q00961 whole entry, one chain of several): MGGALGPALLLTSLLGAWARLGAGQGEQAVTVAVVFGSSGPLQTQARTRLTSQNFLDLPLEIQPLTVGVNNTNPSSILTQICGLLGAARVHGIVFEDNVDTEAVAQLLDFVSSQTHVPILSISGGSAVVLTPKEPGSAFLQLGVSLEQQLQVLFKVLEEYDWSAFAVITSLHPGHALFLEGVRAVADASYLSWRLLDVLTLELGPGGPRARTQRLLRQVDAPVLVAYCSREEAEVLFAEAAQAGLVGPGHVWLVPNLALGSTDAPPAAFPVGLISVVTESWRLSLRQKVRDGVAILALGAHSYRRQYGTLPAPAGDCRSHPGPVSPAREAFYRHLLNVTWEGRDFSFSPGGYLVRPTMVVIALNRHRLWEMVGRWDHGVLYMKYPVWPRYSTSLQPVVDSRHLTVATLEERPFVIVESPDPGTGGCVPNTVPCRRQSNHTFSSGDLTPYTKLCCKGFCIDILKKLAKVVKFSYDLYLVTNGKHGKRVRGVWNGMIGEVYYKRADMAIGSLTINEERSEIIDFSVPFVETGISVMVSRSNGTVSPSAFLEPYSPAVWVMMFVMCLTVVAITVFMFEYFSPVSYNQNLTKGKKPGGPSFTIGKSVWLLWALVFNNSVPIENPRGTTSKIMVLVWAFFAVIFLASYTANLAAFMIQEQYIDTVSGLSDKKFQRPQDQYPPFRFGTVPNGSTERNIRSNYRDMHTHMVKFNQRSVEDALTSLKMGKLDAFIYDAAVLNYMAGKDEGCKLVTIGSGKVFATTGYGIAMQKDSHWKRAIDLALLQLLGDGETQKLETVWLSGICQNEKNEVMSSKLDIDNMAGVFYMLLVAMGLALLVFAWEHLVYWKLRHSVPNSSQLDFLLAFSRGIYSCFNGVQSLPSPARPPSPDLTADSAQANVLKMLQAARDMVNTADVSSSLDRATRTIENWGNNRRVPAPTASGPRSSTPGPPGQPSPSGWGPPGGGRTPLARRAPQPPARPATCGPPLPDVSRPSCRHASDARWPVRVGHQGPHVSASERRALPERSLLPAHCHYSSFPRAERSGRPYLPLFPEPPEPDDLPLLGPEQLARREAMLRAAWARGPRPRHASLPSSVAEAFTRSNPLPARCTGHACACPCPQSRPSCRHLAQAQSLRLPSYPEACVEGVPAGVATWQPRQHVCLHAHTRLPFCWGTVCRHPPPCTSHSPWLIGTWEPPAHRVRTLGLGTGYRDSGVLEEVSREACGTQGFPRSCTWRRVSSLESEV

[17] = molecular target: T1, Ionotropic glutamate receptor NMDA 1/2D (Homo sapiens); conditions: Oocyte, 1 uM; remark: listed apart in the source
[18] = Aqueous solubility in DMSO buffer by nephelometric analysis; type: physicochemical; conditions: oocyte recording buffer; in the assay text read “oocyte recording buffer” for “DMSO buffer”
Method in brief: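 Solubility measured by nephelometry in oocyte recording buffer: 90 mM NaCl, 1 KCl, 0.5 BaCl2, 0.005 EDTA, 10 HEPES, pH 7.4.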

Liver microsomes = test: Metabolic stability in human liver microsomes assessed as compound remaining at 1 uM after 30 mins by LC-MS/MS analysis; type: ADME, Microsome; conditions: 0.5 h
Method in brief: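 Human liver microsomes 0.5 mg/mL in 100 mM potassium phosphate pH 7.4 with 5 mM MgCl2 and 1 μM test compound. Preincubated 3 min at 37 °C, then started with 1 mM NADPH, with a testosterone control in parallel. Sampled at 0, 10, 20, 30 and 60 min and quenched in cold acetonitrile/water with formic acid and internal standard. Percent remaining by LC-MS/MS (MRM) versus time 0. t1/2 = 0.693/k from the ln-remaining slope; CLint = k/protein concentration.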

MDCK [19] = test: Apparent permeability across basolateral to apical side in dog MDCK cells expressing MDR1 at 5 uM after 120 mins by LC-MS/MS analysis; type: ADME, cell-based, Canis lupus familiaris; conditions: 2 h
Method in brief: (§3)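 MDR1-MDCK monolayers grown to confluence on collagen-coated polycarbonate membranes. Assay buffer was HBSS with 10 mM HEPES and 15 mM glucose, pH 7.4, and the receiver side also held 1% BSA. Monolayers were dosed apically (A-to-B) or basolaterally (B-to-A) at 5 μM, 37 °C, 5% CO2. Donor and receiver were sampled at 120 min, in duplicate, by LC-MS/MS (ESI). Papp and percent recovery were calculated from receiver/donor concentrations.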

Histamine H2 receptor = Histamine H2 receptor (Homo sapiens, UniProt P25021); test: Inhibition of histamine H2 receptor (unknown origin)
Chain of Histamine H2 receptor (P25021 whole entry): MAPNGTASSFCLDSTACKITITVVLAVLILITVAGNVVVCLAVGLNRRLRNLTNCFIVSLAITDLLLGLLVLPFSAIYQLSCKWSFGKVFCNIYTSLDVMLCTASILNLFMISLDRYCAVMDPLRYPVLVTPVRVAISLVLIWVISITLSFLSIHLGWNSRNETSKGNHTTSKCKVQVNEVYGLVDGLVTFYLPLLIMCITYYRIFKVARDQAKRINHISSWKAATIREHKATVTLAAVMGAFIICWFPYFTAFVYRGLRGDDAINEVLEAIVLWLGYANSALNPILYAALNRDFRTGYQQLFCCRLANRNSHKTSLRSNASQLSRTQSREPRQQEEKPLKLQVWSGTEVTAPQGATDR
Method in brief: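 Radioligand panel screening was run through the NIMH Psychoactive Drug Screening Program with compounds at 5 µM.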

MDCK [20] = test: Permeability across apical to basolateral side in dog MDCK cells expressing MDR1 assessed as compound recovery at 5 uM after 120 mins by LC-MS/MS analysis; type: ADME, cell-based, Canis lupus familiaris; conditions: 2 h; method in brief: as §3

Row | Structure (SMILES) | Stability (Plasma [1]) | residual activity [2] [%] | residual activity [3] [%] | residual activity [5] [%] | Ratio IC50 (Rattus norvegicus) | Stability (Plasma [6]) | residual activity [7] [%] | pIC50 [10] | pIC50 [11] | pIC50 [12] | residual activity [13] [%] | residual activity [14] [%] | pIC50 [16] | also measured
1 | O=C(O)/C=C/C(=O)N1N=C(c2c(-c3ccc(Br)cc3)c3ccccc3[nH]c2=O)CC1c1ccc(Cl)cc1 (racemic) | Stable | 100 | 87 | 100 | 63 | Stable | 72 | 5.37 | 4.92 | 6.72 | 98 | 82 | 6.70 | inhibition (Homo sapiens [4]): inactive; residual activity [8]: 4.8%; inhibition (Homo sapiens [9]): inactive; inhibition (Homo sapiens [15]): inactive; residual activity [17]: 4.9%
2 | O=C(O)CCC(=O)N1N=C(c2c(-c3ccc(Cl)cc3)c3ccccc3[nH]c2=O)CC1c1ccc(Cl)cc1 (racemic) | Stable | 113 | 77 | 97 | 50 | Stable | 67 | 4.68 | 4.66 | 6.36 | 79 | 79 | 6.11 | solubility kinetic [18]: > 80 µM; Stability (Liver microsomes): 115%; Papp (MDCK [19]): 25.6 ×10⁻⁶ cm/s; pKi (Histamine H2 receptor): < 5.00; Drug recovery (MDCK [20]): 73%
